Results published in PMC8842656 (Journal of Experimental Pharmacology, 2022).
Where two headings read alike, the source gives them in different places.

How the values were obtained:
[1] = humans, cited from earlier work
[2] = oral dose of 2g/kg; cited from earlier work
[3] = test system: LPS-induced experimental periodontal disease; conditions: rats, oral, 28 days, doses 0, 1, 5, 10 and 30 mg/kg; cited from earlier work
[4] = Single dose pharmacokinetic study, oral gavage, blood by LC/MS/MS; assay type: in vivo, rat
In short: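 Two groups of 6 Sprague-Dawley rats (3 males and 3 females each), 6–8 weeks old, received a single oral gavage of test compound at 500 or 1000 mg/kg, suspended in 2% carboxymethylcellulose. Blood was drawn at 5, 10, 15, 30, 45 min and 1, 2, 4, 6, 24 h. Compound was measured by LC/MS/MS, and t1/2, Tmax and Cmax were derived from mean (n=6) profiles.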

Long-term = assay type: in vivo, rat; conditions: 100 mg/kg/day oral, day 28
In short: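 Sprague-Dawley rats (3 males and 3 females) were dosed with test compound by oral gavage at 100 mg/kg/day for 28 days, suspended in 2% carboxymethylcellulose. On day 28 the animals were anesthetized and blood was sampled from 5 min to 24 h after dosing. Compound was quantified by LC/MS/MS, and Cmax and Tmax were taken from the mean (n=6) concentration-time profile.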

Sprague-Dawley (SD) rats [5] = assay: 5-day maximum tolerated dose; assay type: in vivo, rat
In short: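 Thirty Sprague-Dawley rats, 60–65 days old (276–300 g), viral-antibody free, formed 5 groups of 3 males and 3 females. They received 2% carboxymethylcellulose vehicle or test compound suspended in it at 50, 100, 500 or 1000 mg/kg/day by oral gavage once daily for 5 days. Mortality, body weight and food intake were monitored. Terminal hematology, clinical chemistry and necropsy followed, with control and high-dose organs sectioned. Two-tailed Student's t-test, p<0.05.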

Sprague-Dawley (SD) rats [6] = assay: 28-day toxicology evaluation within long-term PK study, oral gavage once daily; assay type: in vivo, rat; conditions: 100 mg/kg/day oral
In short: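 Male and female Sprague-Dawley rats, 6–8 weeks old (250–350 g), 3+3 per group, received 2% carboxymethylcellulose vehicle or test compound suspended in it at 100 mg/kg/day by oral gavage for 28 days. Adverse events, body weight and daily food intake were tracked. Terminal hematology and serum biochemistry, gross necropsy, and histopathology of heart, lungs, liver, kidney, spleen and colon followed. Two-tailed Student's t-test versus vehicle, p<0.05.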

[7] = 500 mg/kg oral and 20 mg/kg i.v., blood at 2 and 6 hours; cited from earlier work
[8] = 50-1000 mg/kg/day oral, 5 days, both sexes
[9] = 28-Day PK Study, compared to placebo-treated controls

## COc1cc(C=CC(=O)CC(=O)C=Cc2ccc(O)c(OC)c2)ccc1O [curcumin, 1,7-bis-(4-hydroxy-3-methoxyphenyl)-1,6-heptadiene-3,5-dione]
[1]; oral dose of 10 g/kg
  Cmax in serum: 50.5 ng/mL
  Time of Cmax: 4 h
[1]; oral dose of 12 g/kg
  Cmax in serum: 57.6 ng/mL
  Time of Cmax: 2 h
[2]
  Cmax: 1350 ± 230 ng/mL
  Time of Cmax: 0.75 h

## O=C(/C=C/c1ccc(O)cc1)C(C(=O)/C=C/c1ccc(O)cc1)C(=O)Nc1ccccc1 [CMC2.24]
[3]
  Minimum effective dose to inhibit inflammation and alveolar bone resorption: 1 mg/kg/day
[4]; oral administration
  Serum half-life: 10 h
[4]; single oral dose 500 mg/kg
  Cmax in blood: 8 ng/mL
  Tmax: 0.75 h
[4]; single oral dose 1000 mg/kg
  Cmax in blood: 6.7 ng/mL
  Tmax: 0.75 h
Long-term
  Peak blood concentration (Cmax): 0.2 ng/mL
  Tmax: 4 h
Sprague-Dawley (SD) rats [5]; [8]
  Daily food consumption and adverse events: no difference
  Mean body weight vs placebo treated controls: did not show significant differences
Sprague-Dawley (SD) rats [5]; oral, one week of treatment
  Highest dose found safe (MTD not demonstrated): ≥ 1000 mg/kg
Sprague-Dawley (SD) rats [6]; 28 days
  Adverse events: no adverse events were reported
Sprague-Dawley (SD) rats [6]; 28 days, both sexes
  Mean body weight vs placebo treated controls: no significant differences
Sprague-Dawley (SD) rats [6]; [9]
  Hematological & Serological parameters: No change observed
  Histology of organs (Heart, Lungs, Spleen, Liver, Kidney, Colon): Normal Histology Observed
[7]
  Bioavailability based on blood analysis: poor bioavailability
